Source: ChEMBL document CHEMBL1124841, “Chalcones: a new class of antimitotic agents” (1990)

Legend:
HeLa [1] = assay: In vitro antimitotic activity against HeLa cells after 6 hours exposure; assay type: functional, Homo sapiens
Method in brief: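 Asynchronous HeLa cells were exposed to compound continuously for 6 h. Mitotic index (cells in mitosis/cells counted) was scored on about 300 cells counted across three fields. The equivalent dose (ED) is the concentration giving the same mitotic index as the colchicine standard at 0.05 µg/mL.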

HeLa [2] = assay: In vitro antimitotic activity against HeLa cells after 1 hr exposure to the compound; assay type: functional, Homo sapiens
Method in brief: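 HeLa cells exposed to compound for 1 h, washed in fresh medium, then kept 18 h in compound-free medium. Mitotic index (cells in mitosis/cells counted) scored as in the 6-h test. The reported equivalent dose (ED) is the concentration giving the same mitotic index as vinblastine at 0.06 µg/mL.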

L1210 [3] = assay: The ratio of survival time for treated divided by survival time of control x 100 at a dose of 50 mg/kg in L1210 leukemia cells; assay type: functional, Mus musculus
Method in brief: (§1)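 Mice inoculated ip on day 0 with 1 × 10^5 L1210 leukemia or B16 melanoma cells. Compounds given ip once daily on days 1-9, suspended or dissolved in 5% PVP. Survival time recorded and averaged per group. Value is mean survival of treated over control × 100.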

B16 [4] = assay: The ratio of survival time for treated divided by survival time of control x 100 at a dose of 100 mg/kg in B16 melanoma cells; assay type: functional, Mus musculus; method in brief: as §1
L1210 [5] = assay: The ratio of survival time for treated divided by survival time of control x 100 at a dose of 25 mg/kg in L1210 leukemia cells; assay type: functional, Mus musculus; method in brief: as §1
B16 [6] = assay: The ratio of survival time for treated divided by survival time of control x 100 at a dose of 25 mg/kg in B16 melanoma cells; assay type: functional, Mus musculus; method in brief: as §1
L1210 [7] = assay: The ratio of survival time for treated divided by survival time of control x 100 at a dose of […] in L1210 leukemia cells; assay type: functional, Mus musculus
B16 [8] = assay: The ratio of survival time for treated divided by survival time of control x 100 at a dose of […] in B16 melanoma cells; assay type: functional, Mus musculus
L1210 [9] = assay: The ratio of survival time for treated divided by survival time of control x 100 at a dose of 6.25 mg/kg in L1210 leukemia cells; assay type: functional, Mus musculus; method in brief: as §1
L1210 [10] = assay: The ratio of survival time for treated divided by survival time of control x 100 at a dose of 0.2 mg/kg in L1210 leukemia cells; assay type: functional, Mus musculus; method in brief: as §1
B16 [11] = assay: The ratio of survival time for treated divided by survival time of control x 100 at a dose of 0.2 mg/kg in B16 melanoma cells; assay type: functional, Mus musculus; method in brief: as §1

SMILES	ED (HeLa [1]) [µg/mL]	further results
COc1ccc(OC)c(C(=O)/C=C/c2ccc(N(C)C)cc2)c1	0.0075	ED (HeLa [2]): 1.5 µg/mL
COc1ccc(C(=O)/C=C/c2ccc(N(C)C)cc2)cc1OC	3.1	
COc1cc(C(=O)/C=C/c2ccc(N(C)C)cc2)cc(OC)c1OC	0.015	ED (HeLa [2]): 12.5 µg/mL
COc1ccc(C(=O)/C=C/c2cccs2)c(OC)c1OC	3.1	
COc1cc(C(=O)/C=C/c2ccco2)cc(OC)c1OC	5	
COc1cc(C(=O)/C=C/c2ccc(N)cc2)cc(OC)c1OC	0.15	
COc1ccc(C(=O)/C(Br)=C/c2ccc(N(C)C)cc2)c(OC)c1OC	0.15	T/C (L1210 [3]): 140%; T/C (B16 [4]): 192%; ED (HeLa [2]): 6.25 µg/mL; T/C (L1210 [5]): 145%
COc1cc(C(=O)/C=C/c2ccc(C#N)cc2)cc(OC)c1OC	3.1	
COc1ccc(C(=O)/C=C/c2ccc(N(C)C)cc2C)c(OC)c1OC	3.1	
COc1ccc(OC)c(C(=O)/C(Br)=C/c2ccc(N(C)C)cc2)c1	0.0075	
CC(=O)Nc1ccc(/C=C/C(=O)c2ccc(C(N)=O)cc2)cc1	3.1	
CCN(CC)c1ccc(/C=C(\C)C(=O)c2cc(OC)c(OC)c(OC)c2)cc1	0.0075	
COc1ccc(OC)c(C(=O)/C(Cl)=C/c2ccc(N(C)C)cc2)c1	0.015	
COc1cc(C(=O)/C=C/c2ccccc2)cc(OC)c1OC	0.15	
CC(=O)Nc1ccc(/C=C/C(=O)c2ccc(C#N)cc2)cc1	25	
CO/N=C(\C=C\c1ccc(N(C)C)cc1)c1cc(OC)c(OC)c(OC)c1	0.3	
COc1cc(C(=O)/C(Br)=C/c2ccc(N(C)C)cc2)cc(OC)c1OC	0.0038	ED (HeLa [2]): 1.5 µg/mL
COc1cc(C(=O)/C=C/c2ccc(SC)cc2)cc(OC)c1OC	0.3	
COc1ccccc1C(=O)/C=C/c1ccc(N(C)C)cc1	0.15	ED (HeLa [2]): 6.25 µg/mL
COc1cc(C(=O)/C=C/c2ccc(C(C)(C)C)cc2)cc(OC)c1OC	2.5	
CCN(CC)c1ccc(/C=C/C(=O)c2cc(OC)c(OC)c(OC)c2)cc1	0.0075	
COc1cc(C(=O)/C=C/c2ccncc2)cc(OC)c1OC	25	
COc1cc(C(=O)/C=C(\C)c2ccccc2)cc(OC)c1OC	3.1	
COc1cc(C(=O)/C=C(\C)c2ccc(N)cc2)cc(OC)c1OC	0.3	
COc1ccc(OC)c(C(=O)/C=C/c2ccc(NC(C)=O)cc2)c1	6.25	

SMILES	ED (HeLa [1]) [µg/mL]	further results
COC(=O)Nc1ccc(/C=C/C(=O)c2cc(OC)c(OC)c(OC)c2)cc1	3.1	
CC(=O)Nc1ccc(/C=C/C(=O)c2cccc(Cl)c2)cc1	>100	
COc1ccc(C(=O)/C=C/c2ccc(NC(C)=O)cc2)c(OC)c1OC	3.1	
COc1cc(OC)c(C(=O)/C=C/c2ccc(NC(C)=O)cc2)c(OC)c1	3.1	
CCN(CC)c1ccc(/C=C(\C)C(=O)c2ccc(OC)c(OC)c2OC)cc1	25	
CCN(CC)c1ccc(/C=C/C(=O)c2ccc(OC)c(OC)c2OC)cc1	0.15	
CCCCOc1ccc(/C=C/C(=O)c2cc(OC)c(OC)c(OC)c2)cc1	>25	
COc1cc(C(=O)/C=C/c2cccs2)cc(OC)c1OC	3.1	
COc1cc(C(=O)/C=C/c2ccc([S+](C)[O-])cc2)cc(OC)c1OC (stereo not given)	>100	
COc1cc(C(=O)/C=C/c2ccc(N3CCOCC3)cc2)cc(OC)c1OC	6.25	
COc1cc(C(=O)/C=C/c2ccc(NC(C)=O)cc2)cc(OC)c1OC	3.1	
COc1ccc(C(=O)/C(C)=C/c2ccccc2)c(OC)c1OC		ED (HeLa [2]): 6.25 µg/mL
CCOc1ccc(/C=C/C(=O)c2cc(OC)c(OC)c(OC)c2)cc1	0.15	
COc1cc(C(=O)/C=C/c2ccccc2C(F)(F)F)cc(OC)c1OC	100	
COc1cc(C(=O)/C(C)=C/c2ccc(N(C)C)cc2)cc(OC)c1OC	0.019	ED (HeLa [2]): 0.3 µg/mL
CC(=O)Nc1ccc(/C=C/C(=O)c2ccc(C(C)(C)C)cc2)cc1	0.25	
COc1cc(C(=O)/C=C(\C)c2ccc(N(C)C)cc2)cc(OC)c1OC	>100	
COc1cc(C(=O)/C=C/c2ccc(N(C)C)cc2C)cc(OC)c1OC	0.0075	
COc1cc(C(=O)/C=C/c2ccc([N+](=O)[O-])cc2)cc(OC)c1OC	25	
CC/C(=C\c1ccc(N(C)C)cc1)C(=O)c1ccc(OC)c(OC)c1OC	0.15	
COc1cc(C(=O)/C=C/c2cccc(NC(C)=O)c2)cc(OC)c1OC	>100	
COc1cc(C(=O)/C=C/c2cccc(N(C)C)c2)cc(OC)c1OC	>100	
COc1ccc(C(=O)/C(Cl)=C/c2ccc(N(C)C)cc2)c(OC)c1OC	0.015	
CCN(CC)c1ccc(/C=C(\C)C(=O)c2cc(OC)ccc2OC)cc1	0.15	
COc1cc(C(=O)/C=C/C=C/c2ccc(N(C)C)cc2)cc(OC)c1OC	3.1	

SMILES	ED (HeLa [1]) [µg/mL]	further results
COc1ccc(C(=O)/C=C/c2ccc(NC(C)=O)cc2)cc1	3.1	
CCc1cccc(C(=O)/C=C/c2ccc(NC(C)=O)cc2)c1	>100	
CCCCNc1ccc(/C=C/C(=O)c2cc(OC)c(OC)c(OC)c2)cc1	6.25	
COc1ccc(C(=O)/C(C)=C/c2ccc(N(C)C)cc2)c(OC)c1OC	1.5	T/C (L1210 [3]): 138%; T/C (B16 [6]): 190%; T/C (L1210 [5]): 121%
CC(=O)Nc1ccc(/C=C/C(=O)c2cccc(C(F)(F)F)c2)cc1	25	
COc1cc(C(=O)/C=C/c2cccc(N)c2)cc(OC)c1OC	0.15	
COc1cc(C(=O)/C=C/c2cccc([N+](=O)[O-])c2)cc(OC)c1OC	>100	
COc1cc(C(O)/C=C/c2ccc(N(C)C)cc2)cc(OC)c1OC (stereo not given)	3.1	
COc1cc(C(=O)CCc2ccc(N(C)C)cc2)cc(OC)c1OC	3.1	
COc1cc(C(=O)/C=C/c2ccc(N(C)C)cc2)cc(OC)c1O	3.1	
COc1ccc(C(=O)/C=C/c2ccc(N(C)C)cc2)c(OC)c1OC	0.015	
COc1ccc(C(=O)/C=C/c2ccc(N(C)C)cc2)c(OC)c1	6.25	
COc1cc(/C=C/C(=O)c2ccccc2)cc(OC)c1OC	>25	
COc1cc(C(=O)/C=C/c2ccc(Br)cc2)cc(OC)c1OC	0.015	
COc1cc(C(=O)/C(Cl)=C/c2ccc(N(C)C)cc2)cc(OC)c1OC	3.1	
COc1cc(C(=O)/C=C/c2ccc(F)cc2)cc(OC)c1OC	>25	
COc1cc(C(=O)/C=C/c2ccc(OC(C)C)cc2)cc(OC)c1OC	>25	
COc1cc(/C=C/C(=O)c2ccc(N(C)C)cc2)cc(OC)c1OC	0.15	
COc1cc(C(=O)C#Cc2ccccc2)cc(OC)c1OC	>6.25	
COc1cc(C(=O)/C=C/c2ccc(C(F)(F)F)cc2)cc(OC)c1OC	6.25	
COc1ccc(OC)c(C(=O)/C(C)=C/c2ccc(N(C)C)cc2)c1	0.0038	T/C (L1210 [7]): 137%; T/C (B16 [8]): 146%; T/C (L1210 [3]): 154%; T/C (L1210 [9]): 126%; T/C (B16 [6]): 183%; ED (HeLa [2]): 0.06 µg/mL; T/C (L1210 [5]): 146%
O=C(/C=C/c1ccccc1)c1ccccc1 [CHALCONE]	3.1	
COc1cc2c(c(OC)c1OC)-c1ccc(OC)c(=O)cc1[C@@H](NC(C)=O)CC2 [COLCHICINE]	0.05	
CC[C@]1(O)C[C@@H]2CN(CCc3c([nH]c4ccccc34)[C@@](C(=O)OC)(c3cc4c(cc3OC)N(C)[C@H]3[C@@](O)(C(=O)OC)[C@H](OC(C)=O)[C@]5(CC)C=CCN6CC[C@]43[C@@H]65)C2)C1 [VINBLASTINE]	0.0015	T/C (L1210 [10]): 140%; T/C (B16 [11]): 180%
